Values belong to the compound of their own block, whether it stands above or below them. Active and inactive are the calls of the source. No cut-off for these calls is given here.
Experiments:
[1] = biological target: T1, Catechol O-methyltransferase (Rattus norvegicus) (UniProt P22734); test: Ability to inhibit Catechol O-methyltransferase from rat liver at a concentration of 1 mM. Inhibition pattern was reported; No inhibitory activity
T1 sequence (whole entry): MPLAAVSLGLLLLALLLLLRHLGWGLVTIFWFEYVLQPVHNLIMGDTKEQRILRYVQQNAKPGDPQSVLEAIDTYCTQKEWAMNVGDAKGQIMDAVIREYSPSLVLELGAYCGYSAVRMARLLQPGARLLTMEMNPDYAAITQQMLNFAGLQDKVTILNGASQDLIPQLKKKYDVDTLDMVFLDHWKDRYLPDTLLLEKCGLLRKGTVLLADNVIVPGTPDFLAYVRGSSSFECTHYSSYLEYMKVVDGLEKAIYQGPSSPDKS
Outline: (§1)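 COMT purified from male Sprague–Dawley rat liver (180–200 g) through the calcium phosphate step, then reactivated before use by 40 min preincubation at 37 °C in pH 7.6 phosphate buffer with 4 mM DTT. Radiochemical assay: 3,4-dihydroxybenzoic acid variable (0.02–0.20 mM), SAM 0.2 mM plus 0.05 μCi SAM-¹⁴CH₃, Mg²⁺ 1 mM, DTT 4 mM, 100 mM phosphate pH 7.6. Inhibition pattern and Kis/Kii taken from double-reciprocal plots.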

[2] = biological target: T1, Catechol O-methyltransferase (Rattus norvegicus); test: Ability to inhibit Catechol O-methyltransferase from rat liver. kinetic inhibition Kis constant was reported; outline: as §1
[3] = biological target: T1, Catechol O-methyltransferase (Rattus norvegicus); test: Ability to inhibit Catechol O-methyltransferase from rat liver at a concentration of 1 mM. Inhibition pattern was reported; Noncompetitive kinetics; outline: as §1
[4] = biological target: T1, Catechol O-methyltransferase (Rattus norvegicus); test: Ability to inhibit Catechol O-methyltransferase from rat liver. kinetic inhibition Kii constant was reported; outline: as §1
[5] = biological target: T1, Catechol O-methyltransferase (Rattus norvegicus); test: Ability to inhibit Catechol O-methyltransferase kinetic inhibition Kii constant was reported.; outline: as §1
[6] = biological target: T1, Catechol O-methyltransferase (Rattus norvegicus); test: Ability to inhibit Catechol O-methyltransferase kinetic inhibition Kis constant was reported.; outline: as §1
[7] = biological target: T1, Catechol O-methyltransferase (Rattus norvegicus); test: Ability to inhibit Catechol O-methyltransferase from rat liver at a concentration of 1 mM. Inhibition pattern was reported; Competitive kinetics; outline: as §1
[8] = biological target: T1, Catechol O-methyltransferase (Rattus norvegicus); test: Ability to inhibit Catechol O-methyltransferase. Following kinetic inhibition constants Kis was reported; outline: as §1
[9] = biological target: T1, Catechol O-methyltransferase (Rattus norvegicus); test: Ability to inhibit Catechol O-methyltransferase. Following kinetic inhibition constants Kii was reported; outline: as §1

SMILES: COc1c(O)cc(C=O)cc1I
inhibition pattern [3]: Noncompetitive kinetics
Kii [5]: 56.6 µM
Kis [6]: 111 µM

SMILES: COc1c(O)cc(C(=O)O)cc1Br
Kis [2]: 340 µM
inhibition [7]: Competitive kinetics

SMILES: COc1c(O)cc(C=O)cc1O
inhibition pattern [3]: Noncompetitive kinetics
Kii [5]: 16.1 µM
Kis [6]: 9.98 µM

SMILES: COc1ccc(C(=O)O)cc1O
inhibition [1]: inactive

SMILES: COc1c(N)cc(C(=O)O)cc1O
inhibition [1]: inactive

SMILES: COc1c(O)cc(C(=O)O)cc1I
inhibition [1]: inactive

SMILES: COc1c(O)cc(C=O)cc1[N+](=O)[O-]
inhibition [7]: Competitive kinetics
Kis [6]: 0.7 µM

SMILES: COc1ccc(C=O)cc1O
inhibition [1]: inactive

The remaining lines, values ahead:

inhibition [1]: inactive
SMILES: COc1c(O)cc(C(=O)O)cc1N(C)C

Kis [2]: 589 µM
inhibition pattern [3]: Noncompetitive kinetics
Kii [4]: 571 µM
SMILES: COc1c(O)cc(C(=O)O)cc1C#N

Kis [2]: 999 µM
inhibition pattern [3]: Noncompetitive kinetics
Kii [4]: 521 µM
SMILES: COc1cc(C(=O)O)cc(O)c1OC

inhibition pattern [3]: Noncompetitive kinetics
Kii [5]: 16.5 µM
Kis [6]: 31.8 µM
SMILES: COc1c(O)cc(C=O)cc1Br

Kis [2]: 50.2 µM
inhibition pattern [3]: Noncompetitive kinetics
Kii [4]: 247 µM
SMILES: COc1c(O)cc(C(=O)O)cc1[N+](=O)[O-]

Kis [8]: 885 µM
inhibition pattern [3]: Noncompetitive kinetics
Kii [9]: 272 µM
SMILES: CCOC(=S)Sc1cc(C=O)cc(O)c1OC

inhibition [3]: Noncompetitive kinetics
Kii [5]: 48.4 µM
Kis [6]: 56.9 µM
SMILES: COc1c(O)cc(C=O)cc1F

Kis [2]: 394 µM
inhibition [7]: Competitive kinetics
SMILES: COc1c(O)cc(C(=O)O)cc1Cl

inhibition pattern [3]: Noncompetitive kinetics
Kii [5]: 10.8 µM
Kis [6]: 31.6 µM
SMILES: COc1c(O)cc(C=O)cc1Cl
